# This is a sample that favours compounds with a hit; in the whole collection about 3.5% have one here.
# RGS4 block: RGS4 inhibitors, primary screen, cell-based, HEK293 M3R inducible RGS4, calcium flux; Regulator of G-protein signaling 4 (Homo sapiens), P49798; B-score at 10 µM; 310,000 compounds, 0.45% hits; Fluo-4 calcium flux; stronger effect = higher value; triggered by carbachol at its EC20; AID 463165, 2010;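 active = B-score, a plate-corrected calcium signal, over three deviations above library mean, with baseline fluorescence within five deviations of library mean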;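 note: RGS4 expression induced by doxycycline in cells with stable M3 receptor; B-score is computed from the integrated fluorescence ratio over baseline after carbachol; higher B-score means a larger calcium signal and so more RGS4 inhibition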
# Target sequence (P49798 whole entry, looked up): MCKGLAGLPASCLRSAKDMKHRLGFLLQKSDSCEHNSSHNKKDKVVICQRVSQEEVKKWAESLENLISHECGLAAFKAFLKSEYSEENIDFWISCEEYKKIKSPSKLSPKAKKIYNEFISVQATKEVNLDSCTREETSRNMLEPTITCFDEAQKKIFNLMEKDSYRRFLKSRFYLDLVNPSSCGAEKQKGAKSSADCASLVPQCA
# MrgX1 allo act: positive allosteric modulators of MrgX1, primary screen, HEK293 cells, Fluo-4 calcium flux | 310,000 compounds, 0.63% hits | FDSS; stronger effect = higher value | B-score at 10 µM | Mas-related G-protein coupled receptor member X1 (Homo sapiens), Q96LB2;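 active = plate-corrected calcium response at least 3 library SD above typical, normal starting fluorescence, not activating the receptor alone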;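 note: compound read alongside a low EC10 to EC30 dose of BAM8-22 agonist; peak minus trough fluorescence over baseline measured at the second addition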
# Target sequence (Q96LB2 whole entry, looked up): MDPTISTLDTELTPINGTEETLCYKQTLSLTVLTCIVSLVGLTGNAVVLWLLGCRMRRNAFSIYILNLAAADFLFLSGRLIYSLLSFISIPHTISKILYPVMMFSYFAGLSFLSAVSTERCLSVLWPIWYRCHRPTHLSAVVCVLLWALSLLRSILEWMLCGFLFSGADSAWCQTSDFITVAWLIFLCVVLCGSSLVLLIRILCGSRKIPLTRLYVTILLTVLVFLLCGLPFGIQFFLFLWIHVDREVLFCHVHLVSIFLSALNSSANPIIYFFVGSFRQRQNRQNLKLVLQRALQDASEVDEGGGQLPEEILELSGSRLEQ
# MrgX1 ag: agonists of human MrgX1 receptor, primary screen, HEK293 cells, Fluo-4 calcium flux | Mas-related G-protein coupled receptor member X1 (Homo sapiens), Q96LB2 | Fluo-4 calcium fluorescence, agonist mode; stronger effect = higher value | B-score at 10 µM | 310,000 compounds, 0.44% hits;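 active = calcium response B-score plate-corrected fluorescence ratio at least 3 library SD, with starting fluorescence B-score inside 5 SD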
#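 Material: MrgX1-expressing HEK293 cells; input: 15,000 cells per well; doses: test compound given as first of three sequential additions; schedule: overnight plating before 1 h dye loading; technique: Fluo-4 NW calcium-flux fluorescence, kinetic read; evaluation: baseline-normalised fluorescence change ratio, B-scored; control set: plate-wise positive and negative controls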
# MrgX1 antag: antagonists of human MrgX1 receptor, primary screen, HEK293 cells, Fluo-4 calcium flux | Mas-related G-protein coupled receptor member X1 (Homo sapiens), Q96LB2 | BAM8-22 antagonism; stronger effect = lower value | B-score at 10 µM | 310,000 compounds, 1.3% hits | AID 588676, 2011;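 active = calcium-response B-score plate-corrected more than 3 library SD below zero, starting fluorescence within 5 deviations, no agonist response on first addition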;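 note: peak minus trough fluorescence over baseline after final BAM8-22 challenge near maximal dose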
# RGS4 pot: RGS4 potentiators or activators, primary screen, cell-based, HEK293 M3R inducible RGS4, calcium flux. carbachol calcium flux Fluo4; stronger effect = lower value. B-score at 10 µM. 310,000 compounds, 0.92% hits. AID 463111, 2010;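 active = B-score of the integrated calcium signal more than 4 SD below the library mean, with starting fluorescence not abnormally high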;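 note: negative B-score means reduced calcium response which marks RGS4 activation or potentiation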
#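 Test system: HEK293 cells with stable M3R and inducible RGS4; also added: carbachol at ECmax as muscarinic agonist stimulus; schedule: dye loading 30 min 37 °C, buffer rest 30 min RT; technique: kinetic calcium fluorescence imaging with Fluo4-AM dye, 2 µM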
# Numbers stand for hits; - = inactive; . = no result shown.
SMILES,RGS4 block,MrgX1 allo act,MrgX1 ag,MrgX1 antag,RGS4 pot
CC(C)CN(C(=O)COC(=O)CNC(=O)c1ccccc1)c1c(N)n(Cc2ccccc2)c(=O)[nH]c1=O,-,-,-,-,-
CC(=O)Nc1ccc(NC(=O)C(C)NC(C)c2cccc3ccccc23)cc1 (configuration not stated),-,-,-,-,-
COc1ccc(Cc2nnc3sc(SCC(=O)Nc4ccccc4)nn3c2=O)cc1OC,-,-,-,-,-
CC1CCCN(C(=O)CNS(=O)(=O)c2cccs2)C1 (configuration not stated),-,-,-,-,-
COc1ccc(CC(=O)N2CCc3cc(OC)c(OC)cc3C2C)c(OC)c1 (configuration not stated),-,-,-,-,-
O=C(O)C1=CC[C@@H](c2ccc(Cl)cc2)N(S(=O)(=O)c2ccc(Cl)cc2)[C@H]1c1ccc(F)cc1,.,8.26,-,-,.
COc1ccc(-c2ccc(/C=C3/C(=N)N4C(C)=CSC4=NC3=O)o2)c([N+](=O)[O-])c1,-,-,29,-,-
N=C1S/C(=C\c2ccco2)C(=O)N1c1nccs1,-,-,48.5,-,-
CCCN(C(=O)CSCC(=O)Nc1ccc(OC)cc1)c1c(N)n(Cc2ccccc2)c(=O)[nH]c1=O,-,-,-,-,-
CC1C(=O)Nc2ccc(S(=O)(=O)NCCc3ccc(Cl)cc3)cc2NC1=O (configuration not stated),-,-,-,-,-
Oc1cccc(/C=N/N(Cc2ccccc2)c2ccccc2)c1,-,-,-,-,-
CN(C)c1ccc(/C=C2\SC(=S)N(Nc3ncc(C(F)(F)F)cc3Cl)C2=O)cc1,-,13.2,-,-,-
COC(=O)c1c(NC(=S)Nc2ccc(F)cc2[N+](=O)[O-])sc2c1CCCCC2,-,8.86,-,-,-
O=C(COc1ccccc1)Nc1c2c(nn1-c1ccccc1)CS(=O)C2 (configuration not stated),-,-,-,-,-
CCOC(=O)c1c(C)[nH]c(C)c1C(=O)CSc1nc2ccccc2c(=O)n1-c1ccc(C)cc1,-,-,-,-,-7.24
COc1ccc2cc(CCNC(=O)c3ccc(S(=O)(=O)N4CCCC4)cc3)c(=O)[nH]c2c1,-,-,-,-,-
CN(C)/C=C1\SC(=S)N(c2ccc(Br)cc2)C1=O,-,-,-,-4.89,-
Cc1ccc(CSc2nnc(SCC(=O)N/N=C/c3ccc(C(=O)O)cc3)s2)cc1,-,-,-,-5.2,-
O=C(/C(=C(\[O-])c1ccccc1)[n+]1ccc2ccccc2c1)c1ccc([N+](=O)[O-])cc1,-,-,-,-5.65,-
O=C1/C(=C\c2ccco2)CCC/C1=C\c1ccco1,-,7.56,-,-,-
CCCOc1ccc(S(=O)(=O)n2cc(F)c(=O)[nH]c2=O)cc1,-,7.9,-,-,-
C=CCN1C(=O)N/C(=C/c2ccc(N3CCOCC3)o2)C1=O,-,-,-,-5.1,-
COc1ccccc1OCCCOc1ccc(/C=C2\SC(=O)NC2=O)cc1OC,-,-,-,-,-7.73
CN1C(=O)C(O)(CC(=O)c2ccc(F)cc2)c2cc(Br)ccc21 (configuration not stated),-,-,-,-5.1,-
Cc1ccc(-c2ccc(/C=C(\C#N)C(=O)Nc3cc(C)nn3-c3ccccc3)o2)cc1,-,-,-,-,-8.6
SMILES,RGS4 block,MrgX1 allo act,MrgX1 ag,MrgX1 antag,RGS4 pot
Cc1nc2nc(SCC(=O)NCCCN3CCCCCC3)nn2c(C)c1Cc1ccccc1,-,-,-,-,-7.5
COCC(C)NC(=O)CSc1nc2ccccc2n1CCc1ccccc1 (configuration not stated),-,-,28,-,-
C/C(=N\NC(=O)c1ccncc1)c1cccc(NC(=O)c2ccc(Cl)s2)c1,-,-,-,-,-
O=C(NNC(=O)C1CC2CCC1C2)c1sc2ccccc2c1Cl (configuration not stated),-,6.9,-,-,-
CCOC(=O)N1CCN(C(=O)CCCn2c(=S)[nH]c3ccccc3c2=O)CC1,-,-,-,-,-
Cc1cccc(-c2cc(C(=O)Nc3c(C)n(C)n(-c4ccccc4)c3=O)c3ccccc3n2)c1,-,6.6,-,-,-8.5
CCOC(=O)C(CN1CCCC1)c1ccccc1 (configuration not stated),-,-,-,-,-
COc1ccc(-n2nnnc2CNC(=O)c2ccc3c(c2)OCO3)cc1,-,-,-,-,-
C=CCOc1ccc(C(=O)Nc2ccccc2C(=O)NCc2cccnc2)cc1,-,-,-,-,-
CCCc1cc(O)c2c(C)cc(=O)oc2c1,-,-,31,-,-
CC1=NN(C(N)=S)C(=O)C1N=Nc1cccc2ccccc12 (configuration not stated),-,-,-,-,-
Cc1cc(=O)n2[nH]c(Nc3cccc(Cl)c3)nc2n1,-,-,-,-,-
CCOc1ccccc1NC(=O)CCC(=O)Nc1nnc(C2CCCCC2)s1,-,-,-,-,-
COC(=O)CNC(=O)Cn1nc(C)c([N+](=O)[O-])c1C,-,12,-,-,-
COc1ccc(-c2cn[nH]c2-c2ccc(O)cc2O)cc1,-,-,-,-,-
N#C/C(=C\C=C\c1ccccc1[N+](=O)[O-])C(=O)NC1CCCCC1,-,14,-,-,-
CN(C(=O)COC(=O)c1ccccc1Nc1ccccc1)c1c(N)n(Cc2ccccc2)c(=O)[nH]c1=O,-,-,-,-7,-
C#CCN(C#N)c1nc(NCC)nc(NC(C)C)n1,-,-,-,-,-
Cc1nn(C(C)C(=O)NC2CCC(C)CC2)c(=O)c2nn(-c3ccccc3)c(C)c12 (configuration not stated),-,-,-,-,-
O=C(CSc1nnc(NC(=O)c2ccccc2Cl)s1)Nc1ccc2c(c1)oc1ccccc12,-,-,-,-4.6,-
O=C(O)/C=C/C(=O)NCc1ccccn1,-,-,-,-6.71,-
CCOC(=O)CSc1ccc(C(=O)NCCCN2CCOCC2)cc1[N+](=O)[O-],-,-,-,-,-8.24
COC(=O)c1ccc(-c2sc3nc(N4CCOCC4)c4c(c3c2N)CCCC4)o1,-,16.9,-,-,-8.81
Cc1c(OC(C)C(=O)NCc2ccccn2)ccc2c3c(c(=O)oc12)CCCC3 (configuration not stated),-,-,-,-,-
C/C(=N\NC(=S)NC1CCCCC1)c1ccc(Cl)c(Cl)c1,-,-,-,-4.91,-
N#C/C(=C\c1c(N2CCN(Cc3ccccc3)CC2)nc2ccccn2c1=O)S(=O)(=O)c1ccccc1,-,-,-,-,-

# Screening data: PubChem BioAssay, Johns Hopkins Ion Channel Center
